# In the library only some 2.3% were active in any assay of this set; here they are far more common.
# TAAR1 antagonist: human TAAR1 antagonism; Q96RJ0; CHO RD-HGA16 TAAR1, Fluo-8 calcium fluorescence, antagonist; inhibition, % at 3 µM; 1.5% of 360,000 active; AID 624466;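 active = inhibition above a per-plate cutoff, the mean inhibition of test compounds on that plate plus 3 SD, cut at about 49% in these data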;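 note: 0% = DMSO plus EC80 beta-PEA response and 100% = DMSO alone without agonist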
# Target sequence (Q96RJ0 whole entry, looked up): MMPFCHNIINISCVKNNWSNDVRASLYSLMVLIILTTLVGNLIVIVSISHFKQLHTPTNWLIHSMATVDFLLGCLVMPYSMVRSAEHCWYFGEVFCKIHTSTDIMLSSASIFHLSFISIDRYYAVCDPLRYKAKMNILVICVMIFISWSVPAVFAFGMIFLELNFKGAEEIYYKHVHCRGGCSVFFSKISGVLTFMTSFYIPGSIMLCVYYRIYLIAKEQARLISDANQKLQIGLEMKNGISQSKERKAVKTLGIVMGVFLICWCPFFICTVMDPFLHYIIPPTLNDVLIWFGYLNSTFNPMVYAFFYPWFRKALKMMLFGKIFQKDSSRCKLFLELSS
#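 Test system: RD-HGA16 CHO cells with stable hTAAR1 and Gα16 / Probe or stimulus: EC80 β-phenethylamine stimulus / Times: seeding 17-24 h prior, 75-min 37 °C, 30-min RT dye loading / Detection: Fluo-8 calcium-sensitive fluorescence / Read-out basis: % inhibition scaled between DMSO and EC80 PEA controls / Repeats: singlicate, one well per test compound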
# OXTR ag: agonists of human oxytocin receptor. activation, % at 3 µM. CHO-OTR cells, Fluo-8 calcium fluorescence; normalized: DMSO 0%, oxytocin 100%. P30559. 0.32% of 320,000 active;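 active = activation above the mean of all tested compounds plus 3 SD, cutoff set per screening run, cut at about 20% in these data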;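 note: peak over basal fluorescence ratio from a 100 s FLIPR kinetic read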
# OXTR potentiator: potentiates the human oxytocin receptor response; CHO-OTR cells, Fluo-8 calcium fluorescence, potentiator mode; 0% = oxytocin EC15, 100% = EC100; activation, % at 3 µM; 0.061% of 320,000 active; P30559;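 active = activation above that plate's cutoff, the mean activation of tested compounds plus 3 SD, cut at about 6.6% in these data, passing the limit was not always enough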;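 note: 100% uses oxytocin at 75 nM as the full agonist control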
#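 test system = CHO-OTR cells, human receptor | compound = single-point 3.0 µM | schedule = 6 min compound pre-incubation at room temperature, 100 s kinetic read | signal = Fluo-8 no-wash calcium dye fluorescence, excitation 470-495 nm, emission 515-575 nm | repeats = single well per compound, singlicate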
# TAAR1 agonist: human TAAR1 agonism; CHO RD-HGA16 TAAR1, Fluo-8 calcium fluorescence; vehicle wells 0%, saturating PEA agonist 100%; 0.99% of 360,000 active; activation, % at 3 µM;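 active = activation above the mean activation of all test compounds in the run plus 3 SD, cut at about 38% in these data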
#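 System: CHO-derived RD-HGA16 cells with stable Gα16 and human TAAR1. Times: 17-24 h plating, Fluo-8 75 min 37 °C, 30 min RT. Measured by: calcium-sensitive Fluo-8 signal, excitation 470-495, emission 515-575 nm. Read-out basis: % activation relative to PEA EC100 response. Control set: DMSO and PEA EC100. Repeats: no replicates (n 1).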
# V1R ag counter: activates human V1a receptor in oxytocin agonist counter-screen. CHO-V1R cells, Fluo-8 calcium fluorescence, agonist mode; 0% DMSO, 100% 3 nM vasopressin. P37288. activation, % at 3 µM. 0.25% of 320,000 active;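 active = activation above the mean activation of all tested compounds plus 3 SD, per screening run, cut at about 20% in these data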;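 note: signal is peak over basal fluorescence ratio across a 100 second FLIPR read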
# Target sequence (P37288 whole entry, looked up): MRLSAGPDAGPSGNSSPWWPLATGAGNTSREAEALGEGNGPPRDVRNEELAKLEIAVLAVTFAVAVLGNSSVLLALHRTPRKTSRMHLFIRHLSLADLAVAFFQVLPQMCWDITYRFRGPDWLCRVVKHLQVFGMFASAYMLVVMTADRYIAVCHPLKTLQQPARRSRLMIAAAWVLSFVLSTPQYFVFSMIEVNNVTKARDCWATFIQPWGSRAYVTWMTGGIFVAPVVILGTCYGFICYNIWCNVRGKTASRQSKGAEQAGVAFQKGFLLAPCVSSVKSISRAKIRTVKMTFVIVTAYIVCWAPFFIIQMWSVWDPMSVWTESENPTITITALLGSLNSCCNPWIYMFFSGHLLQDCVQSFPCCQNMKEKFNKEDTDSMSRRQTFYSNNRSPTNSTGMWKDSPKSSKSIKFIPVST
# nonsel antag count: nonselective antagonist in TAAR1 antagonist counter-screen; inhibition, % at 3 µM; 77% of 2,400 active; AID 651780; counterscreen cell line, calcium fluorescence, antagonist mode; shares compounds with TAAR1 antagonist; in the data active = inhibition above about 22%;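 note: CHO-Ga16 host cells stimulated with ATP at an EC80 level; 0% = agonist EC80 plus vehicle and 100% = vehicle without agonist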
# TAAR1 antag conf: human TAAR1 antagonism, confirmed. inhibition, % at 3 µM. 40% of 2,400 active. TAAR1-expressing cells, fluorescence antagonist read-out. shares compounds with TAAR1 antagonist; in the data active = inhibition above about 49%;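 note: CHO-Ga16 host cells challenged with agonist PEA near its EC80; 0% = agonist at EC80 plus vehicle and 100% = vehicle with no agonist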
# Ga16 ag counter-1: nonselective Ga16 agonist in TAAR1 antagonist counter-screen. shares compounds with TAAR1 antagonist. Ga16-expressing cells, calcium fluorescence, agonist counterscreen. activation, % at 3 µM. 18% of 2,400 active; in the data active = activation above about 12%;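 note: 0% = vehicle wells and 100% = saturating stimulus response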
# TAAR1 ag counter: activates human TAAR1 in antagonist counter-screen | shares compounds with TAAR1 antagonist | hTAAR1 cell line, fluorescence activation, agonist mode | activation, % at 3 µM | 2% of 2,400 active | AID 651955; in the data active = activation above about 37%;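 note: CHO cells stably expressing TAAR1 with calcium dye readout; 0% = DMSO vehicle and 100% = full agonist response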
# TAAR1 ag confirm: human TAAR1 agonism, confirmed; AID 651783; 82% of 2,400 active; CHO RD-HGA16 TAAR1, Fluo-8 calcium fluorescence; scaled: DMSO 0%, maximal phenethylamine 100%; activation, % at 3 µM; shares compounds with TAAR1 agonist;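 active = activation above a cutoff set at the run's mean compound activation plus 3 SD, cut at about 39% in these data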
# Ga16 ag counter-2: nonselective agonist in parental cells, TAAR1 agonist counter-screen; shares compounds with TAAR1 agonist; CHO-Ga16 parental, Fluo-8 calcium fluorescence; normalized to maximal ATP response, DMSO zero; AID 651787; 50% of 2,400 active; activation, % at 3 µM;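 active = activation above the run cutoff, the mean activation over all tested wells plus 3 SD, cut at about 12% in these data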;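 note: 0% = DMSO wells and 100% = maximal ATP response on the peak over basal ratio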
# TAAR1 desensitize: counter-screen for human TAAR1 agonists: agonists that desensitize TAAR1; shares compounds with TAAR1 agonist; CHO RD-HGA16 hTAAR1, Fluo-8 calcium, beta-PEA response inhibition; 46% of 2,400 active; inhibition, % at 3 µM;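 active = inhibition above the run cutoff, the mean inhibition of all test compounds plus 3 SD, cut at about 49% in these data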;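 note: beta-PEA stimulus applied at its EC80; loss of beta-PEA calcium signal after compound pretreatment read as receptor desensitization; 0% = DMSO with beta-PEA at EC80 and 100% = DMSO alone without agonist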
# Ga16 antag count: nonselective Ga16 antagonism, counter-screen; shares compounds with TAAR1 agonist; CHO-Ga16 ATP-induced calcium, Fluo-8 fluorescence; 39% of 2,400 active; inhibition, % at 3 µM;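 active = inhibition above the plate's mean compound inhibition plus 3 SD, computed per plate, cut at about 22% in these data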;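 note: 0% = EC80 ATP with DMSO and 100% = DMSO wells without ATP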
# An asterisk follows results filed as active; x = not tested or not shown.
SMILES,TAAR1 antagonist,OXTR ag,OXTR potentiator,TAAR1 agonist,V1R ag counter,others
O=C(NCC(c1ccco1)N1CCc2ccccc2C1)c1ccccc1 (stereo unspecified),-17,-2,0,3,-1,
CCc1ccccc1N1CC(C(=O)Nc2cc(C)on2)CC1=O (stereo unspecified),-23,0,-8,-1,2,
CN(CCNC(=O)c1cn(C)c2ccc(S(=O)(=O)N(C)C)cc2c1=O)CCc1ccccc1,-17,0,-4,44*,0,TAAR1 ag confirm=55*;Ga16 ag counter-2=1;TAAR1 desensitize=5;Ga16 antag count=-8
Cc1cc(C)nc(NS(=O)(=O)c2ccc(NC(=O)c3cc(-c4ccccc4)nc4ccccc34)cc2)n1,6,0,-2,5,1,
O=C(Nc1ccc(Cl)c(S(=O)(=O)N2CCOCC2)c1)c1ccc2c(c1)OCO2,66*,6,-8,17,6,nonsel antag count=32*;TAAR1 antag conf=46;Ga16 ag counter-1=15*;TAAR1 ag counter=12
CC(C)n1c(SCC(=O)Nc2ccccc2N2CCOCC2)nc2c1c(=O)n(C)c(=O)n2C,-1,-1,-4,9,1,
CCOC(=O)/C(C#N)=C/C=C1/C=CC=CN1C,-14,1,-6,3,2,
COc1cc2c(cc1OC)CN(C(=S)Nc1ccc(Cl)cc1)CC2,57*,6,-7,10,7,nonsel antag count=21;TAAR1 antag conf=53*;Ga16 ag counter-1=12*;TAAR1 ag counter=2
Cc1cnc(NC(=O)CC2OC(=O)c3ccccc32)s1 (stereo unspecified),16,x,x,13,x,
CC(=O)Nc1ccc(S(=O)(=O)NCC(=O)OCC(=O)NCc2ccco2)cc1,100*,0,-2,-2,0,nonsel antag count=2;TAAR1 antag conf=2;Ga16 ag counter-1=1;TAAR1 ag counter=2
O=C(N/C(=C\c1ccc(-c2ccccc2)o1)C(=O)N1CCOCC1)c1ccccc1,-11,x,x,8,x,
O=C(NCc1ccccc1)[C@H]1CCCN1,-10,x,x,1,x,
CCOC(=O)c1c(C)[nH]c(C(=O)/C(C#N)=C/c2ccc(OC(F)F)c(OC)c2)c1C,-31,1,-7,4,1,
CC(C)NC(=O)C1Cc2c(-c3ccccc3Oc3ccccc3)ccnc2O1 (stereo unspecified),-3,x,x,1,x,
Cn1c(/N=C(\N)c2ccccc2)nc2ccccc21,-9,x,x,2,x,
COc1ccc(C(c2nnnn2CCc2ccccc2)N2CCN(C3CCCC3)CC2)cc1 (stereo unspecified),54*,1,-4,71*,1,TAAR1 ag confirm=85*;Ga16 ag counter-2=2;TAAR1 desensitize=61*;Ga16 antag count=6
O=C1CCCCC1C(Nc1ccc(Cl)cc1)c1ccccc1 (stereo unspecified),68*,-2,-8,11,-1,nonsel antag count=13;TAAR1 antag conf=45;Ga16 ag counter-1=7;TAAR1 ag counter=10
O=C(O)C1C2CCC(C2)C1C(=O)NCCC1=CCCCC1 (stereo unspecified),85*,1,-5,80*,1,TAAR1 ag confirm=94*;Ga16 ag counter-2=4;TAAR1 desensitize=77*;Ga16 antag count=0
Cc1nn(-c2ccccc2)c(C)c1NC(=O)COC(=O)c1ccc(NC(=O)CC#N)cc1,28,1,-7,11,3,
CS(=O)(=O)N(Cc1ccccc1)c1ccc(C(=O)N2CCc3ccccc3C2)cc1,91*,2,-19,93*,3,TAAR1 ag confirm=101*;Ga16 ag counter-2=8;TAAR1 desensitize=97*;Ga16 antag count=25*
Nc1nc(N)c2cc(Sc3cccc(C(F)(F)F)c3)ccc2n1,-5,x,x,36,x,
O=C(CC(C(=O)c1ccccc1)c1ccccc1)c1ccccc1 (stereo unspecified),67*,x,x,1,x,nonsel antag count=23*;TAAR1 antag conf=40;Ga16 ag counter-1=6;TAAR1 ag counter=2
COc1ccc([C@H]2CC(=O)C=C(c3ccccc3Oc3ccccc3)C2)cc1,50*,3,-8,8,2,nonsel antag count=11;TAAR1 antag conf=17;Ga16 ag counter-1=1;TAAR1 ag counter=2
COc1ccc(CNC(=O)C(c2cccs2)N(C(=O)c2csnn2)C2CC2)cc1 (stereo unspecified),16,-2,0,6,-1,
COc1cc(OC)nc(Nc2nc(C(N)Cc3ccccc3)cs2)n1 (stereo unspecified),-7,x,x,18,x,
SMILES,TAAR1 antagonist,OXTR ag,OXTR potentiator,TAAR1 agonist,V1R ag counter,others
Cc1cccc(-c2noc(CCC(=O)NCc3ccccc3)n2)c1,106*,1,-1,8,0,nonsel antag count=13;TAAR1 antag conf=4;Ga16 ag counter-1=8;TAAR1 ag counter=12
COc1ccc(/C=C2\CCCc3c2nc2ccccc2c3C(=O)O)cc1OC,x,2,-9,x,14,
Cc1ccc2c(c1)oc(=O)n2CC(=O)c1ccccc1,27,-2,-4,0,-3,
COc1ccc(S(=O)(=O)N2CC(C)OC(C)C2)cc1C(=O)N1CCCCC1 (stereo unspecified),-10,1,6,3,0,
COc1ccccc1-c1cc(NC(C)=O)c2ncc(-c3ccccc3)n2c1,56*,x,x,4,x,nonsel antag count=24*;TAAR1 antag conf=41;Ga16 ag counter-1=21*;TAAR1 ag counter=37
O=C(Nc1ccccc1)OC1CCC2CC1CCC2OC(=O)Nc1ccccc1 (stereo unspecified),-11,2,-1,3,2,
CC1(C)CCC(=O)N2CC[C@H]3C[C@H](OC(=O)Nc4ccccc4)C[C@@H]1[C@H]32,10,4,-3,58*,4,TAAR1 ag confirm=52*;Ga16 ag counter-2=5;TAAR1 desensitize=16;Ga16 antag count=10
CN1C[C@@H]2[C@@H]3C(=O)N(C)C(=O)[C@@H]3[C@](C)(C1=O)N2C(=O)c1ccc(F)cc1,11,x,x,9,x,
